Laboratory results published in ChEMBL document CHEMBL2046286, “Deconstructing 14-phenylpropyloxymetopon: minimal requirements for binding to mu opioid receptors” (Bioorg Med Chem, 2012).
The source made the active and inactive calls. No cut-off for these calls is given here.

Tests used:
Format in all cases: tissue-based
[1] = molecular target: Mu-type opioid receptor (Rattus norvegicus) (UniProt P33535); assay: (§1) Displacement of [3H]DAMGO from mu opioid receptor in rat brain homogenate after 1 hr by liquid scintillation counting
In short: (§2)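 Competition with 12 concentrations of test compound, 1 h at 25°C; terminated by rapid vacuum filtration through GF/B filters presoaked in 0.5% polyethyleneimine. Bound radioactivity counted by liquid scintillation; Ki by Cheng-Prusoff.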

[2] = molecular target: Delta-type opioid receptor (Rattus norvegicus) (UniProt P33533); assay: (§3) Displacement of [3H]DPDPE from delta opioid receptor in rat brain homogenate after 1 hr by liquid scintillation counting
[3] = molecular target: Kappa-type opioid receptor (Rattus norvegicus) (UniProt P34975); assay: (§4) Displacement of [3H]U69593 from kappa opioid receptor in rat brain homogenate after 1 hr by liquid scintillation counting
Mu-type opioid receptor = Mu-type opioid receptor (Rattus norvegicus, UniProt P33535); assay: as §1; in short: as §2
[4] = molecular target: Delta-type opioid receptor (Rattus norvegicus, UniProt P33533); assay: as §3
[5] = molecular target: Kappa-type opioid receptor (Rattus norvegicus, UniProt P34975); assay: as §4
Kappa-type opioid receptor, sequence (P34975 whole entry): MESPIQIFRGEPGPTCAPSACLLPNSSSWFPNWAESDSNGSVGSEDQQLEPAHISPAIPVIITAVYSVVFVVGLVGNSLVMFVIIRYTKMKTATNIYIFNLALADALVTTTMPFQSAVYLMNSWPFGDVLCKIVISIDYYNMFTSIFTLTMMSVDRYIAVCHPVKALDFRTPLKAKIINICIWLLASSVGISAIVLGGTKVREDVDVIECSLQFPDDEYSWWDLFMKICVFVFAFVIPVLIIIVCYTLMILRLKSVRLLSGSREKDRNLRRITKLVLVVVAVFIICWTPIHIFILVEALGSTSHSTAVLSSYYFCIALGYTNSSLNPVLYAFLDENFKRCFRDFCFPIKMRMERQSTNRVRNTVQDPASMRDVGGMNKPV

Kappa-type opioid receptor (Rattus norvegicus), sequence (P34975 whole entry): as above
Delta-type opioid receptor, sequence (P33533 whole entry): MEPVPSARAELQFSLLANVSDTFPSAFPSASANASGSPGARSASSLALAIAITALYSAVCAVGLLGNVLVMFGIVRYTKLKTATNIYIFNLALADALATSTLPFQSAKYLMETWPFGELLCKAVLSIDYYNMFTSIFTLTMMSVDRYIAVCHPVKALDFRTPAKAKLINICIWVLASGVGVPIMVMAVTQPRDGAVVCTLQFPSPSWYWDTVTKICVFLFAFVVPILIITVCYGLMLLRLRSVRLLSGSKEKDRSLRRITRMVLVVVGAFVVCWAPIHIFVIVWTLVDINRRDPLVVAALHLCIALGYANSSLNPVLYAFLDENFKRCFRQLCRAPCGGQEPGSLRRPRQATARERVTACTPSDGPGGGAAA
Delta-type opioid receptor (Rattus norvegicus), sequence (P33533 whole entry): as above
Mu-type opioid receptor (Rattus norvegicus), sequence (P33535 whole entry): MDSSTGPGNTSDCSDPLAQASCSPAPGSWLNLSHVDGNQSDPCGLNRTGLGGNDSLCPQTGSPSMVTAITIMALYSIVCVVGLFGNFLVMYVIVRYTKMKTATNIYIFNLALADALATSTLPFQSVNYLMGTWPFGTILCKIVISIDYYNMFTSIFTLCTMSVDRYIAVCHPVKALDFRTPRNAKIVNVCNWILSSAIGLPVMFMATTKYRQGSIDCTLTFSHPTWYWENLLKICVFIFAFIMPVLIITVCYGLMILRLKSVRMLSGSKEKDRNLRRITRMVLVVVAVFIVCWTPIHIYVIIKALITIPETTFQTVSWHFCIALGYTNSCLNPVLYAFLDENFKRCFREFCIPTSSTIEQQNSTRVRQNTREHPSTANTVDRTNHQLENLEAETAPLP
Mu-type opioid receptor, sequence (P33535 whole entry): as above

| SMILES | Activity [1] | Activity [2] | Activity [3] | Ki (Mu-type opioid receptor) [µM] | Ki [4] [µM] | Ki [5] [µM] |
| --- | --- | --- | --- | --- | --- | --- |
| CN(CCOCCCc1ccccc1)Cc1ccccc1 | – | – | – | 2.76 | > 10 | > 10 |
| CN(CCOC/C=C/c1ccccc1)CCc1ccccc1 | – | – | – | 1.68 | 6.85 | > 10 |
| CCCCN(CCCC)CCOC/C=C/c1ccccc1 | – | – | – | 2.49 | > 10 | > 10 |
| CN(CCCc1ccccc1)CCOC/C=C/c1ccccc1 | – | – | – | – | > 10 | > 10 |
| C=CCN(CC=C)CCOC/C=C/c1ccccc1 | – | inactive | inactive | > 10 | – | – |
| CCN(CC)C(=O)COC/C=C/c1ccccc1 | – | – | – | > 10 | – | – |
| CCCCN(CCCC)CCOCCCc1ccccc1 | – | – | – | 2.49 | > 10 | > 10 |
| CN(CCOCCCc1ccccc1)CCc1ccccc1 | – | – | – | 2.31 | – | > 10 |
| CN(CCCc1ccccc1)CCOCCCc1ccccc1 | – | – | – | 1.52 | 6.65 | > 10 |
| CCCN(CCC)CCOC/C=C/c1ccccc1 | – | – | – | > 10 | – | – |
| CN(CCOC/C=C/c1ccccc1)Cc1ccccc1 | – | – | – | 3.04 | > 10 | > 10 |

More lines, main results first:

| Activity [1] | Activity [2] | Activity [3] | Ki (Mu-type opioid receptor) [µM] | SMILES | Ki [4] [µM] | Ki [5] [µM] |
| --- | --- | --- | --- | --- | --- | --- |
| inactive | inactive | inactive | – | c1ccc(CCCOCCN2CCCCCC2)cc1 | – | – |
| – | – | – | > 10 | C(=C\c1ccccc1)/COCCN1CCCCCC1 | – | – |
| inactive | inactive | inactive | – | c1ccc(CCCOCCN2CCCC2)cc1 | – | – |
| – | inactive | inactive | > 10 | C=CCN(CC=C)CCOCCCc1ccccc1 | – | – |
| inactive | inactive | inactive | – | C(=C\c1ccccc1)/COCCN1CCCC1 | – | – |
| inactive | inactive | inactive | – | C(=C\c1ccccc1)/COCCN1CCCCC1 | – | – |
| – | – | – | > 10 | CCN(CC)CCOC/C=C/c1ccccc1 | – | – |
| – | – | – | > 10 | CN(C)CCOC/C=C/c1ccccc1 | – | – |
| – | – | – | > 10 | CCN(CC)CCOCCCc1ccccc1 | – | – |
| – | – | – | > 10 | CCCN(CCC)CCOCCCc1ccccc1 | – | – |
| inactive | inactive | inactive | – | c1ccc(CCCOCCN2CCCCC2)cc1 | – | – |
| – | – | – | > 10 | CN(C)CCOCCCc1ccccc1 | – | – |
| – | – | – | > 10 | CCN(CC)C(=O)COCCCc1ccccc1 | – | – |
